From PubChem BioAssay come the findings set out here.

Values joined by “and” are separate entries in the source; they are usually repeats but may differ in a detail not shown here. Identical values can stand only once. Active and inactive are the calls of the source.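 How the source made its calls, unless noted: active means potentiation averaged over duplicate wells exceeding buffer-only control mean by more than 3 SD; inactive means the rest.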

Sequence of Potassium voltage-gated channel subfamily KQT member 1 (Homo sapiens) (P51787 whole entry, looked up): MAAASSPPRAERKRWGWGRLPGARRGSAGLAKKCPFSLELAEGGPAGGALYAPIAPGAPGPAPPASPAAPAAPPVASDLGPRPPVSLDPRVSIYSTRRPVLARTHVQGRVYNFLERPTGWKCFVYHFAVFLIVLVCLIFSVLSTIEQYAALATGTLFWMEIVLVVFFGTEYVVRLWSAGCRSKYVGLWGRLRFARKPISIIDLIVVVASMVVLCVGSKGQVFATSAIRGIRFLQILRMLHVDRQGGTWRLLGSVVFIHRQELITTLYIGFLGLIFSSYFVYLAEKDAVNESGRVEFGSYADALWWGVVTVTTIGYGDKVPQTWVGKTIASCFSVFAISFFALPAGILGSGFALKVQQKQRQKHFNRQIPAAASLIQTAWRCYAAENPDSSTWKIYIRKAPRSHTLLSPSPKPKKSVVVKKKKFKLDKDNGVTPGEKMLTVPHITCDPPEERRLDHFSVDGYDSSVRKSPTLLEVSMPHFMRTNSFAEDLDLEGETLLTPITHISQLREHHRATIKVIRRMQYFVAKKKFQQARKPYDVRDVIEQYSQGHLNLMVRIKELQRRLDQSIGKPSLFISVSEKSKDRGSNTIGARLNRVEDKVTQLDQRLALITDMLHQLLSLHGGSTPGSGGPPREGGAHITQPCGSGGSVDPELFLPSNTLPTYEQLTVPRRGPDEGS

Tested on in one assay: not listed separately
The assay can be described thus: thallium flux activation in parental CHO cells, counter-screen for KCNQ1 potentiator project (AID 493006;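 active means duplicate-averaged activation above buffer control mean plus 5 SD of those controls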;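 on activation: fluorescence ratio of max minus min over baseline after K+ and Tl+ depolarization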). As to conditions: parental CHO-K1 cells, FluxOR thallium flux, at 10 µM; hits give high values. In short, it runs like this: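 Benchmarks – buffer and R-L3 controls · Assay system – untransfected host CHO-K1 cells with FluxOR thallium dye · Measure – fluorescence change ratio scaled 0% buffer, 100% R-L3 · Technique – kinetic thallium-flux fluorescence · Timing – overnight 37 °C plating, 90 min RT dye, 20 min compound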
A general note: The purpose of a counterscreen is to sort out artefacts and off-target activity.
Turning to `CCn1c(=S)[nH]c2sc3c(c2c1=O)CCCC3`, the activation is 338% (active). Turning to `COc1ccc(C(=O)CSc2nnc(NC(=O)C3CC(=O)N(c4cccc(OC)c4)C3)s2)cc1` (configuration not stated), the outcome was inactive. On to `Cc1cccc(C(=O)NNC(=O)C(=O)NC(C)(C)C)c1`, for which the activation is 159% (active). Take `CN(C(=O)c1ccco1)c1nnc(-c2ccc(F)cc2)s1`: the outcome was inactive. With `C=CCNC(=S)Nc1sc2c(c1C(=O)OCC)CC(C)(CC)OC2` (configuration not stated), the activation is 318% (active). Turning to `COC(=O)c1ccccc1NC(=O)Cn1c(=O)n(Cc2ccccc2)c(=O)c2c(C)c(C)sc21`, the outcome was inactive. `CCCc1cc2c(-c3ccccc3)cc(=O)oc2cc1OCc1ccc(C(=O)O)o1`: the activation was 193% (active). On to `Cc1ccc2cc(CN(C(=O)c3ccco3)c3ccccc3C)c(=O)[nH]c2c1`, for which the result was inactive. In the case of `N#C/C(=C/c1cn(-c2ccccc2)nc1-c1cccc(S(=O)(=O)N2CCOCC2)c1)C(=O)NCc1ccco1`, the result was inactive. Turning to `NC(=NCCCCCCN=C(N)/N=C(\N)Nc1ccc(Cl)cc1)/N=C(\N)Nc1ccc(Cl)cc1`, the activation was 240% (active) and 259% (active). Regarding `NC(=O)c1cccc(N=Cc2cc(Cl)cc(Cl)c2O)c1`, the activation is 178% (active).

For `Cc1cc(NC(=O)CSc2nc(C3CC3)nc3sc(C)c(C)c23)no1`, the activation was 148% (active). As to `O=C(Nc1nc(=O)c2ccccc2s1)c1ccc(F)cc1`, the result was inactive. For the compound `CCOC(=O)Cn1c(=S)[nH]c2c(oc3ccc(Cl)cc32)c1=O`, the activation was 226% (active). Consider `COc1ccc(CNC(=O)CNC(C)c2ccc(F)cc2)cc1` (configuration not stated), for which the result was inactive.

`CCOC(=O)C1=NN(C(=O)c2ccc(OC)cc2)C(O)(c2ccc(Cl)cc2)C1` (configuration not stated): the activation is 456% (active). On to `Fc1cccc(/C=N/NC(=S)Nc2ccccc2Cl)c1`, for which the result was inactive. In the case of `CCOC(=O)c1sc(NC(=S)NC(=O)c2ccc(OC)cc2)nc1C`, the outcome was inactive. For the compound `Cc1ccc(C)c(/C=C/C(=O)c2ccccc(=O)c2O)c1`, the activation was 194% (active). As for `CC1C/C(=C/c2ccncc2)C(=O)/C(=C/c2ccncc2)C1` (configuration not stated), the result was inactive. Take `Oc1c(Cl)cc(Cl)c2cccnc12`: the activation was 148% (active). Turning to `Cc1c(N2C(=O)/C(=C\c3ccccc3O)SC2=S)c(=O)n(-c2ccccc2)n1C`, the activation was 398% (active).

A further assay has as its target Potassium voltage-gated channel subfamily KQT member 1 (Homo sapiens) (UniProt P51787). The assay can be described thus: KCNQ1 potassium channel potentiators, confirmation, FluxOR thallium flux, CHO cells, duplicates (AID 493007).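 On outcome: cells depolarized by a potassium plus thallium sulfate stimulus after compound.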 As to conditions: KCNQ1 cell line, FluxOR thallium flux fluorescence, at 10 µM; hits give high values, % of reference activator effect, buffer zero. The gist of the method:
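Material: CHO cells stably expressing the KCNQ1 potassium channel / Times: dye 90 min then compound 20 min, both at room temperature / Detection: kinetic thallium influx fluorescence with FluxOR dye, 10 s baseline, 110 s post-stimulus / Benchmarks: buffer-only wells as 0% and R-L3 activator as 100% / Replicates: each compound tested in duplicate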
Take `CC(=O)Nc1c2c(nn1-c1ccc(C)cc1)CS(=O)(=O)C2`: the outcome was inactive. In the case of `CN(C)CCNc1ncnc2c1sc1nc(N3CCCC3)c3c(c12)CC(C)(C)OC3`, the potentiation was 32% (active). For `CC(=O)c1c(O)cc(C)n(-c2ccc(F)cc2)c1=O`, the outcome was inactive.

In the case of `COCCn1c(SCC(=O)NCc2ccc3c(c2)OCO3)nnc1C(C)C`, the result was inactive.

Turning to `CCC(C(=O)OCC(=O)NC(=O)NC(C)(C)C)c1ccccc1` (configuration not stated), the result was inactive.

Regarding `Cc1nn2c(NCc3ccccn3)cc(C(C)C)nc2c1-c1ccccc1`, the outcome was inactive. The same measure, in the same setting: the entry for `CCOC(=O)CSc1nc2ccccc2n2c(C)nnc12` is “inactive”.

As to `Cc1cccc(/C=C/C(=O)c2cc(Br)ccc(=O)c2O)c1`, the potentiation is 90% (active).

With `N=c1ccn(CC(=O)c2ccc(-c3ccccc3)cc2)cc1`, the result was inactive. Same read-out and setting: in the case of `O=C(NC(=S)Nc1ccccc1)c1cccs1` it was “inactive”. Consider `CC(/C=C1\SC(=S)N(NS(=O)(=O)c2ccc(C)cc2)C1=O)=C\c1ccccc1`, for which the potentiation was 424% (active). With `O=C(COc1ccc(Cl)cc1)NNC(=O)C(=O)NC1CCCCC1`, the outcome was inactive.

Take `COc1ccc(-n2cc(CNC3CCN(C)CC3)c(-c3cccc(F)c3)n2)cc1`: the potentiation is 31% (active). Still for that read-out and setting: the figure for `COc1cc(OC)cc(C(=O)NC(=S)N2CCCCCC2)c1` is 48% (active). As for `Nc1c(C(=O)Nc2ccc(F)cc2)nnn1-c1cccc(C(F)(F)F)c1`, the outcome was inactive. Still for that read-out and setting: in the case of `CC(C)(C)n1nnnc1C(c1cc2cc3c(cc2[nH]c1=O)OCCO3)N1CCSCC1` (configuration not stated) it was “inactive”. On the same count and under the same terms, the entry for `O=C(NNc1nc2c(F)cccc2s1)c1cc(=O)c2ccccc2o1` is “inactive”. On to `CCc1ccc(NC(=O)C(=O)NNC(=O)COc2cccc(OC)c2)cc1`, for which the potentiation was 76% (active). Same read-out and setting: the figure for `CCn1c(=S)[nH]c2sc3c(c2c1=O)CCCC3` is 149% (active). For the compound `COc1ccc(C(=O)CSc2nnc(NC(=O)C3CC(=O)N(c4cccc(OC)c4)C3)s2)cc1` (configuration not stated), the result was inactive. In the case of `Cc1cccc(C(=O)NNC(=O)C(=O)NC(C)(C)C)c1`, the potentiation is 30.5% (active).

For `CN(C(=O)c1ccco1)c1nnc(-c2ccc(F)cc2)s1`, the outcome was inactive.

As to `C=CCNC(=S)Nc1sc2c(c1C(=O)OCC)CC(C)(CC)OC2` (configuration not stated), the potentiation was 49.5% (active). As to `COC(=O)c1ccccc1NC(=O)Cn1c(=O)n(Cc2ccccc2)c(=O)c2c(C)c(C)sc21`, the result was inactive. With `CCCc1cc2c(-c3ccccc3)cc(=O)oc2cc1OCc1ccc(C(=O)O)o1`, the potentiation was 73% (active). With `Cc1ccc2cc(CN(C(=O)c3ccco3)c3ccccc3C)c(=O)[nH]c2c1`, the result was inactive. Still for that read-out and setting: the entry for `N#C/C(=C/c1cn(-c2ccccc2)nc1-c1cccc(S(=O)(=O)N2CCOCC2)c1)C(=O)NCc1ccco1` is “inactive”. As for `NC(=NCCCCCCN=C(N)/N=C(\N)Nc1ccc(Cl)cc1)/N=C(\N)Nc1ccc(Cl)cc1`, the potentiation was 59.5% (active) and 91.5% (active).

As to `NC(=O)c1cccc(N=Cc2cc(Cl)cc(Cl)c2O)c1`, the potentiation is 25% (active). Regarding `Cc1cc(NC(=O)CSc2nc(C3CC3)nc3sc(C)c(C)c23)no1`, the potentiation is 38% (active). On to `O=C(Nc1nc(=O)c2ccccc2s1)c1ccc(F)cc1`, for which the result was inactive.

For the compound `CCOC(=O)Cn1c(=S)[nH]c2c(oc3ccc(Cl)cc32)c1=O`, the potentiation was 36% (active). As for `COc1ccc(CNC(=O)CNC(C)c2ccc(F)cc2)cc1` (configuration not stated), the outcome was inactive. Take `CCOC(=O)C1=NN(C(=O)c2ccc(OC)cc2)C(O)(c2ccc(Cl)cc2)C1` (configuration not stated): the potentiation is 136% (active). As for `Fc1cccc(/C=N/NC(=S)Nc2ccccc2Cl)c1`, the potentiation is 41.5% (active). Consider `CCOC(=O)c1sc(NC(=S)NC(=O)c2ccc(OC)cc2)nc1C`, for which the result was inactive. With `Cc1ccc(C)c(/C=C/C(=O)c2ccccc(=O)c2O)c1`, the potentiation is 118% (active). `CC1C/C(=C/c2ccncc2)C(=O)/C(=C/c2ccncc2)C1` (configuration not stated): the result was inactive. On to `Oc1c(Cl)cc(Cl)c2cccnc12`, for which the potentiation was 67% (active). On the same count and under the same terms, in the case of `Cc1c(N2C(=O)/C(=C\c3ccccc3O)SC2=S)c(=O)n(-c2ccccc2)n1C` it was 200% (active).
